In brackets after ≈: the same amount, converted by molar mass. A value given as a limit tells only on which side of the number the result lay.

Data set [1] can be described thus: Oral bioavailability in Wistar rat at 6 mg/kg. The following applies: in vivo. In kind it is ADME, organism-based. The essentials:
(§1)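 Male Wistar rats are dosed at 1 mg/kg iv for half-life and clearance, and at 6 mg/kg po for AUC, Cmax and oral bioavailability.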

The nature of data set [2]: Drug level in NMRI mouse brain at 43.3 mg/kg, ip after 5 mins. In kind it is ADME, organism-based. Details: dose 43.3 mg/kg, route intraperitoneal. The following applies: read-out: Drug uptake. An outline of the steps:
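NMRI mice are dosed ip at 43.3 mg/kg. Plasma and brain exposure are determined 5 min after dosing, and free brain concentration is reported.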

The target of another data set is CYP3A4 (Homo sapiens, UniProt P08684). Nature of the data set: Inhibition of human CYP3A4 at 50 uM. Type of data set: ADME.
In a further data set the target is CYP2D6 (Homo sapiens, UniProt P10635). Kind of data set: Inhibition of human CYP2D6 at 50 uM. Type of data set: ADME.
A short description of data set [3]: Half life in Wistar rat at 1 mg/kg, iv. Details: dose 1 mg/kg, route intravenous. In kind it is ADME, organism-based. Particulars: in vivo. The essentials:
as §1

A short description of data set [4]: AUC in Wistar rat at 6 mg/kg, po. Details: dose 6 mg/kg, route oral. Type of data set: ADME, organism-based. The following applies: plasma. The essentials:
as §1

A short description of data set [5]: Antagonist activity to dog NKCC1 transporter expressed in MDCK cells assessed as inhibition of Cl- free medium-stimulated Rb+ influx at 100 uM after 45 mins by atomic absorption spectroscopy. Type of data set: functional, Canis lupus familiaris. The following applies: Canis lupus familiaris, MDCK, 0.75 h. An outline of the steps: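 MDCK cells express endogenous canine NKCC1. NKCC1 is activated by incubating the cells for 2 h in Cl−-free medium. Rb+ influx is then stimulated for 45 min by adding 20 mM RbCl to the extracellular solution. Intracellular Rb+ is quantified by atomic absorption spectroscopy, and results are given as percent inhibition.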

Data set [6] in a line: Clearance in Wistar rat at 1 mg/kg, iv. Type of data set: ADME, organism-based. Details: dose 1 mg/kg, route intravenous. Particulars: in vivo. The essentials:
as §1

A further data set deals with CYP2C9 (Homo sapiens, UniProt P11712). Kind of data set: Inhibition of human CYP2C9 at 50 uM. In kind it is ADME.
Data set [7] concerns the target T1, Solute carrier family 12 member 5 (Rattus norvegicus, UniProt Q63633).
T1 sequence (Q63633 whole entry): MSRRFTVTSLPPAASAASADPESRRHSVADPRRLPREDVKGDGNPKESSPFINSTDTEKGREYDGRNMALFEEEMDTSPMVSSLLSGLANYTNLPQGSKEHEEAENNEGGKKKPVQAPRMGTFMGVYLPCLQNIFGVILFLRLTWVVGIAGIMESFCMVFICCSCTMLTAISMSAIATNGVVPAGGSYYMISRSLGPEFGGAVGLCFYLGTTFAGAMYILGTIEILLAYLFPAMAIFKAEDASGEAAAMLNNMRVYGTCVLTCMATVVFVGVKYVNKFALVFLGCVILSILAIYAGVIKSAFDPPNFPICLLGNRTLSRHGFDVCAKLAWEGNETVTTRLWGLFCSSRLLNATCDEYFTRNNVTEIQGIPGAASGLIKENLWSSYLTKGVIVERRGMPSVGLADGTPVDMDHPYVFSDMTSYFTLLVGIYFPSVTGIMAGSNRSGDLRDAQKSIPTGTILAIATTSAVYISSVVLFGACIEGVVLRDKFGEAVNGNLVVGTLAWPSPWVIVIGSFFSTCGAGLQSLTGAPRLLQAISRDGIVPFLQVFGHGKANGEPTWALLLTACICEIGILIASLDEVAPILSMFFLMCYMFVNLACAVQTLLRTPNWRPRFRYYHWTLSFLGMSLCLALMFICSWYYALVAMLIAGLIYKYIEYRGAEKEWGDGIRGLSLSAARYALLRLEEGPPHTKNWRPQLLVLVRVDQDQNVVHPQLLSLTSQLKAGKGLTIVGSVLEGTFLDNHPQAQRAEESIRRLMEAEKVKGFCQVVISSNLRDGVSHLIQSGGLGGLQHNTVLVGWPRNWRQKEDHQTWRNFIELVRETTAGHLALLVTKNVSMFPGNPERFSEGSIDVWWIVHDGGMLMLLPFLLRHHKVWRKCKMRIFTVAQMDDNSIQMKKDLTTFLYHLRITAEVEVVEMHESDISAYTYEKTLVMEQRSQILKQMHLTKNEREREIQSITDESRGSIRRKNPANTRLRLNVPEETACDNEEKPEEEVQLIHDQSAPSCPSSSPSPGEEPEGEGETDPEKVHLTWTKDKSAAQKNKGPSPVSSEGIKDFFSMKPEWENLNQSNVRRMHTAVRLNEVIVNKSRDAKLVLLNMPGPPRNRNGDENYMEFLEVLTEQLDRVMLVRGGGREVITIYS
Kind of data set: Antagonist activity of rat KCC2 transporter expressed in human SK-Hep cells assessed as inhibition of N-ethylmaleimide-mediated Rb+ influx after 10 mins by atomic absorption spectroscopy. Type of data set: functional, cell-based. The essentials:
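Rat KCC2 stably expressed in a selected clone. The co-transporter is activated with N-ethylmaleimide in the presence of the test compound, and Rb+ influx is started by adding 5 mM RbCl to the extracellular medium. Influx is stopped after 10 min by repeated washes. Intracellular Rb+ is measured by atomic absorption spectroscopy, and IC50 is reported.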

A short description of data set [8]: Intrinsic clearance in rat microsomes assessed per mg of protein. In kind it is ADME, Microsome.
Data set [9] in a line: Intrinsic clearance in rat hepatocytes assessed per 10^6 cells.
Data set [10] is described as follows: Aqueous solubility in PBS buffer at pH 7.4. Type of data set: physicochemical.
A further data set deals with CYP2C19 (Homo sapiens, UniProt P33261). Kind of data set: Inhibition of human CYP2C19 at 50 uM. Type of data set: ADME.
Data set [11] in a line: Cmax in Wistar rat at 6 mg/kg, po. In kind it is ADME, organism-based. Details: dose 6 mg/kg, route oral. The following applies: in vivo. The essentials: as §1
The nature of data set [12]: Apparent permeability across human Caco-2 cells. In kind it is ADME, cell-based. A general note: Passage across Caco-2 layers is used to estimate intestinal permeability.

Chain of CYP2C19 (P33261 whole entry): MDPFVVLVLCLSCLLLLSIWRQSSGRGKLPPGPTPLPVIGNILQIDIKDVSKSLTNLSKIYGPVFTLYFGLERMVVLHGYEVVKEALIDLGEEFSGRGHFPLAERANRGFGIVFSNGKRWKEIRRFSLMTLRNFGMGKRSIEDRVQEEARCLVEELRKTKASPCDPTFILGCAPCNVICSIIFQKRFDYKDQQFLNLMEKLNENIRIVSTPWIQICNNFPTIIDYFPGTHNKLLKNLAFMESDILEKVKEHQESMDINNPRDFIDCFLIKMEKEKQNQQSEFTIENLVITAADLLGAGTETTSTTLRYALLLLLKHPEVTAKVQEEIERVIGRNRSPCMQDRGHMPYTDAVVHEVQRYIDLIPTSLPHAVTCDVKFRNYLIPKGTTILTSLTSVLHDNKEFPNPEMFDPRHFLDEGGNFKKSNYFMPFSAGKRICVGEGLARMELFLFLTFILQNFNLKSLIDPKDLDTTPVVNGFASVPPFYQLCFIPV
Chain of CYP2D6 (P10635 whole entry): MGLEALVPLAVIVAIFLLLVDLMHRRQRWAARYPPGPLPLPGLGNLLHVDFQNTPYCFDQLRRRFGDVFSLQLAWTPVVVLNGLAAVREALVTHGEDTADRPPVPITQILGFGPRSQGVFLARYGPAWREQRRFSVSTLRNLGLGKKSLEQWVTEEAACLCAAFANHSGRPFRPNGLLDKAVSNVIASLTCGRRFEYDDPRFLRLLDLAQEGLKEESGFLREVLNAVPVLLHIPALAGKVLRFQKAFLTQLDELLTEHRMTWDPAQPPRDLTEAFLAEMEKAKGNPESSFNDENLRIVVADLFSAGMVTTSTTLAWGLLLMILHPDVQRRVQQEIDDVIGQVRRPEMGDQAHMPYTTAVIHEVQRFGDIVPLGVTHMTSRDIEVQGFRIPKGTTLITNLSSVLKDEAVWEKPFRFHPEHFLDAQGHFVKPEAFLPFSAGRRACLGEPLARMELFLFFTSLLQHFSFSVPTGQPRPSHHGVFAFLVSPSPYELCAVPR
Chain of CYP3A4 (P08684 whole entry): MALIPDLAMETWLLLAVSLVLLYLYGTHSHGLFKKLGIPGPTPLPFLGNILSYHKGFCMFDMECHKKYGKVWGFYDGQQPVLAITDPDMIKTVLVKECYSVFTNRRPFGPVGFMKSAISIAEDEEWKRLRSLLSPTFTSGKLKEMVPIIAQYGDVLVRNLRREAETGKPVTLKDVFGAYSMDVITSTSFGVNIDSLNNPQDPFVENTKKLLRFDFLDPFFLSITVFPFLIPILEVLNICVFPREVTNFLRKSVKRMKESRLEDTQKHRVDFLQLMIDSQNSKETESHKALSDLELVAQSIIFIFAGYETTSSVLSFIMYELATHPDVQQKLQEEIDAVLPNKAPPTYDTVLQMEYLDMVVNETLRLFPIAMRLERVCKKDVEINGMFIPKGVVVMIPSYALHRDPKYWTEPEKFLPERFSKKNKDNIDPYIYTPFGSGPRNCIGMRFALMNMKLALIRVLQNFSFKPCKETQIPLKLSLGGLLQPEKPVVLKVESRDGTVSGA
Chain of CYP2C9 (P11712 whole entry): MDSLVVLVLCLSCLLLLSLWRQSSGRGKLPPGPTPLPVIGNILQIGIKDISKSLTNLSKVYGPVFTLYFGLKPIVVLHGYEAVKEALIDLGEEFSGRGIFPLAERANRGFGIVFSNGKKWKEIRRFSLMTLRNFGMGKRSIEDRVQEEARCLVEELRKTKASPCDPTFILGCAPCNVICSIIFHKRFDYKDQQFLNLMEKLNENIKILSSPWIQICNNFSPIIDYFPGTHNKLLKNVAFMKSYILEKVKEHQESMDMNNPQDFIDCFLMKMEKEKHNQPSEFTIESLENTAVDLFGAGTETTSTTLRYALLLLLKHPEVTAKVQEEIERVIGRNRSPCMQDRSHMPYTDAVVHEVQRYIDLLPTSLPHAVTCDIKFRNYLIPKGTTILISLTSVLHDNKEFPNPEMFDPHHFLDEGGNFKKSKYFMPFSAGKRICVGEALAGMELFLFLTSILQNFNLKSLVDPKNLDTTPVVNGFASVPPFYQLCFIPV

As for `CC(=O)N1CCCC1(Cc1ccc(S(C)(=O)=O)cc1)C(=O)OCc1ccccc1` (stereo in doubt; 13), the bioavailability (commonly dose-corrected exposure relative to a reference, in per cent) in data set [1] worked out at 18%. Further, the concentration at 5 min in [2] was 6 µM. Besides, the inhibition at 50 µM on CYP3A4, against CYP2D6, at CYP2C9 and on CYP2C19 was less than 30% each time. Further, the half-life (usually the time in which the quantity being followed falls by half) in data set [3] was 18 min. Also, the AUC (in general, concentration integrated over time) in [4] turned out to be 726 ng·h/mL. For the same molecule, the inhibition (as a rule, the change of the read-out against control, counted positive when it falls) at 100 µM in data set [5] amounted to 35%. In addition, the clearance (usually the volume of plasma or blood freed of the substance per unit of time) in data set [6] amounted to 26 mL/min/kg. Further, the IC50 (usually the point on the concentration scale where inhibition reaches its midpoint) in [7] was 1000 nM. In [8], the microsomal CLint – broadly, the rate of metabolic loss divided by the concentration – was determined as 16 µL/min/mg. Further, in data set [9], the intrinsic clearance (hepatocyte CLint) (in general, a measure of how fast metabolising enzymes remove a compound, apart from limits set by blood flow) was determined as 12 µL/min/1e6 cells. The amount in solution in data set [10] (solubility) came to 500 µg/mL (≈ 1200 µM). Moreover, in [11], the maximum concentration (Cmax) (usually the highest concentration seen after dosing) is 457 ng/mL. Further, in [12], the Papp – broadly, a coefficient for how fast a substance crosses the barrier – amounted to 31 ×10⁻⁶ cm/s.

The values are drawn from ChEMBL document CHEMBL1156993, “Benzyl prolinate derivatives as novel selective KCC2 blockers” (Bioorg Med Chem Lett, 2010).
